For data set [1], the system named is Rattus norvegicus. Put plainly: Antiinflammatory activity in Sprague-Dawley rat assessed as inhibition of carrageenan-induced paw edema at 70 mg/kg, po after 4 hrs relative to control. It is filed as functional. Put shortly:
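Winter carrageenin paw oedema in adult male Sprague–Dawley rats (150–180 g, six per group), fasted overnight with water available. Dosing was 70 mg/kg po in 1% CMC, with controls on vehicle alone, 1 h before 0.1 mL 1.0% carrageenin into the right hind plantar region. Paw volume was read by plethysmometer before and 4 h after, giving % inhibition versus control.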

A further data set deals with Mus musculus. The data set can be described thus: Analgesic activity in Swiss mouse assessed as inhibition of acetic acid-induced writhing responses at 70 mg/kg, po after 1 hr relative to control. Background: Writhing tests count abdominal constrictions after an irritant is injected.
The test system of data set [2] is Rattus norvegicus. Put plainly: Acute toxicity in Sprague-Dawley rat assessed as survival up to 200 mg/kg, po. It is filed as organism-based. Also noted: dose 200 mg/kg, route oral. To be noted: in vivo. Summed up: (§1)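 Male Sprague–Dawley rats (200–250 g), housed individually under 12 h light–dark, split into four groups, each given a different single dose by oral gavage. Animals were then watched for deaths or other behavioural changes.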

Data set [3] deals with Rattus norvegicus. The data set can be described thus: Acute toxicity in Sprague-Dawley rat assessed as behavioral changes up to 200 mg/kg, po. The settings on record: in vivo. It is filed as organism-based. Also noted: dose 200 mg/kg, route oral. Put shortly:
as §1

Data set [4] has as its system Rattus norvegicus. The data set can be described thus: Acute toxicity in Sprague-Dawley rat assessed as toxicological changes up to 200 mg/kg, po. It is filed as organism-based. Also noted: dose 200 mg/kg, route oral. To be noted: in vivo. Summed up:
as §1

As for `CC(=O)C1=NN(c2ccc([N+](=O)[O-])cc2)C2(S1)c1ccccc1Sc1ccccc12`, the inhibition in vivo at 70 mg/kg with Rattus norvegicus [1] is 86%; in the data set on Mus musculus it was 73%.
`CC(=O)C1=NN(c2ccccc2)SC12c1ccccc1Oc1ccccc12`: in the data set on Rattus norvegicus [1], the inhibition in vivo at 70 mg/kg worked out at 79%.
As to `CC(=O)C1=NN(c2ccc(Cl)cc2)C2(S1)c1ccccc1Sc1ccccc12`, the figures for the inhibition in vivo at 70 mg/kg in the data set with Rattus norvegicus [1] and with Mus musculus were 82% and 57%, respectively. The Activity result with Rattus norvegicus [2], in the data set on Rattus norvegicus [3] and in the data set on Rattus norvegicus [4] was “Non-toxic” throughout.
Take `CCOC(=O)C1=NN(c2ccc(C)cc2)C2(S1)c1ccccc1Sc1ccccc12`: in the data set with Rattus norvegicus [1], the inhibition in vivo at 70 mg/kg was determined as 71%.
As to `CC(=O)C1=NN(c2ccc(Br)cc2)SC12c1ccccc1Oc1ccccc12`, the inhibition in vivo at 70 mg/kg with Rattus norvegicus [1] turned out to be 76%.
As for `CC(=O)C1=NN(c2ccccc2)C2(S1)c1ccccc1Sc1ccccc12`, the inhibition in vivo at 70 mg/kg with Rattus norvegicus [1] stood at 75%.
Regarding `CC(C)Cc1ccc(C(C)C(=O)O)cc1` (configuration not stated) [IBUPROFEN], the inhibition in vivo at 70 mg/kg was found to be 92% in the data set on Rattus norvegicus [1] and 83.5% in the data set on Mus musculus.
`CC(=O)C1=NN(c2ccc([N+](=O)[O-])cc2)SC12c1ccccc1Oc1ccccc12`: the inhibition in vivo at 70 mg/kg with Rattus norvegicus [1] was found to be 84%; with Mus musculus it was 56.6%.
For `CC(=O)C1=NN(c2ccc(Cl)cc2)SC12c1ccccc1Oc1ccccc12` the same measures were 82% and 72%.
On to `c1ccc(C2=NN(c3ccccc3)C3(S2)c2ccccc2Sc2ccccc23)cc1`, for which the results for the inhibition in vivo at 70 mg/kg with Rattus norvegicus [1] and in the data set with Mus musculus were 85% and 59%, respectively. The Activity result in the data set with Rattus norvegicus [2], with Rattus norvegicus [3] and in the data set with Rattus norvegicus [4] was “Non-toxic” each time.

A word on the inhibition in vivo: it is the percentage by which the read-out fell short of the control.

These data come from ChEMBL document CHEMBL1156580, “A facile regioselective synthesis of novel spiro-thioxanthene and spiro-xanthene-9',2-[1,3,4]thiadiazole derivatives as potential analgesic and anti-inflammatory agents” (Bioorg Med Chem Lett, 2008).
